From ChEMBL document CHEMBL1147738, “Potent and selective mitogen-activated protein kinase kinase (MEK) 1,2 inhibitors. 1. 4-(4-bromo-2-fluorophenylamino)-1- methylpyridin-2(1H)-ones” (J Med Chem, 2006)

Tests used:
[1] = system: Malme-3M; experiment: Inhibition of cellular viability of Malme-3M cells; type: functional, Homo sapiens
[2] = system: Malme-3M; experiment: Inhibition of basal ERK phosphorylation in Malme-3M cells; type: functional, Homo sapiens
[3] = target: Casein kinase II (Homo sapiens) (UniProt P67870+P68400+P19784); experiment: Inhibition of CK2 at 10 uM; type: protein-complex assay
Outline: (§1)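 Kinase panel run at Upstate (Dundee). Each compound was tested at 10 µM against each enzyme and reported as % inhibition.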

[4] = target: Mitogen-activated protein kinase 8 (Homo sapiens) (UniProt P45983); experiment: Inhibition of JNK/SAPK1c at 10 uM; outline: as §1
[5] = target: Protein kinase C alpha type (Homo sapiens) (UniProt P17252); experiment: Inhibition of PKCa at 10 uM; outline: as §1
[6] = target: Rho-associated protein kinase 2 (Homo sapiens) (UniProt O75116); experiment: Inhibition of ROCK 2 at 10 uM; outline: as §1
[7] = target: Tyrosine-protein kinase Lck (Homo sapiens) (UniProt P06239); experiment: Inhibition of LCK at 10 uM; outline: as §1
[8] = target: Ribosomal protein S6 kinase (P70S6K) (Homo sapiens) (UniProt Q9UBS0+P23443); experiment: Inhibition of p70 S6K at 10 uM; type: protein-complex assay; outline: as §1
[9] = target: Cyclin-dependent kinase 2/cyclin A (Homo sapiens) (UniProt P24941+P20248+P78396); experiment: Inhibition of CDK2/cyclin A at 10 uM; type: protein-complex assay; outline: as §1
[10] = Half life in rat at 1 mg/kg, iv; type: ADME, organism-based; design: dose 1 mg/kg, route intravenous; details: Sprague-Dawley, in vivo
Outline: (§2)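 Male Sprague Dawley rats (6-10 weeks), fed ad lib, dosed IV at 1 mg/kg (1 mg/mL in 10% DMSO/90% normal saline, 1 mL/kg). Tail-vein EDTA blood sampled 1, 5, 15, 30 min and 1, 2, 4, 8, 12, 24 h. Plasma analysed by LC/MS/MS after methanol protein precipitation, range 9 ng/mL to 20 µg/mL. Parameters derived by non-compartmental analysis.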

[11] = target: T1, Lymphokine-activated killer T-cell-originated protein kinase (Homo sapiens) (UniProt Q96KB5); experiment: Inhibition of PBK at 10 uM; outline: as §1
T1 sequence (whole entry): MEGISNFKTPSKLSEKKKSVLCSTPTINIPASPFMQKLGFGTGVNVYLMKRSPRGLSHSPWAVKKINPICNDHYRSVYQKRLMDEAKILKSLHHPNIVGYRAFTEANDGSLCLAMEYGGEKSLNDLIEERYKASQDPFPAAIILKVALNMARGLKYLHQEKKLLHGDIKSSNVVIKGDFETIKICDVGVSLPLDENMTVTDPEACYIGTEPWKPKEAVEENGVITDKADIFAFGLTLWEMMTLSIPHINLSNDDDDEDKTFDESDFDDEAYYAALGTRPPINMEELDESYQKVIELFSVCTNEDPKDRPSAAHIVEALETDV

[12] = target: Mitogen-activated protein kinase 11 (Homo sapiens) (UniProt Q15759); experiment: Inhibition of SAPK2b/p38--beta-2 at 10 uM; outline: as §1
[13] = target: Ribosomal protein S6 kinase alpha-1 (Homo sapiens) (UniProt Q15418); experiment: Inhibition of MAPKAP-K1a at 10 uM; outline: as §1
[14] = target: MAP kinase-activated protein kinase 2 (Homo sapiens) (UniProt P49137); experiment: Inhibition of MAPKAP-K2 at 10 uM; outline: as §1
[15] = target: AMP-activated protein kinase, AMPK (Homo sapiens) (UniProt P54646+O43741+P54619+Q9UGJ0+Q9Y478+Q13131+Q9UGI9); experiment: Inhibition of AMPK at 10 uM; type: protein-complex assay; outline: as §1
[16] = target: Mitogen-activated protein kinase 1 (Homo sapiens) (UniProt P28482); experiment: Inhibition of MAPK2/ERK2 at 10 uM; outline: as §1
[17] = target: cAMP-dependent protein kinase (PKA) (Homo sapiens) (UniProt P22694+P17612+P22612); experiment: Inhibition of PKA at 10 uM; type: protein assay; outline: as §1
[18] = Half life in rat at 10 mg/kg, po; type: ADME, organism-based; design: dose 10 mg/kg, route oral; details: Sprague-Dawley, in vivo
Outline: (§3)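 Male Sprague Dawley rats (6-10 weeks) were given 10 mg/kg by oral gavage (2 mg/mL in 1% CMC/0.5% Tween 80, 5 mL/kg). Tail-vein EDTA blood was drawn at 15 and 30 min and 1, 2, 4, 8, 12, 24, 48, 72 h. Plasma was quantified by LC/MS/MS after methanol precipitation. Parameters came from non-compartmental analysis.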

[19] = target: Dual specificity tyrosine-phosphorylation-regulated kinase 1A (Homo sapiens) (UniProt Q13627); experiment: Inhibition of DYRK1a at 10 uM; outline: as §1
[20] = target: Ribosomal protein S6 kinase alpha-5 (Homo sapiens) (UniProt O75582); experiment: Inhibition of MSK1 at 10 uM; outline: as §1
[21] = Clearance in presence of human hepatocytes; type: ADME, cell-based, Liver, Hepatocyte
Outline: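 Human hepatocytes (fresh or cryopreserved) diluted to 2 x 10⁶ viable cells/mL in supplemented Krebs-Henseleit buffer pH 7.3, mixed 1:1 with 2 µM compound working solution. Incubated at 37 °C, 5% CO₂, duplicates, one plate per timepoint. Quenched with labetalol internal standard and centrifuged; compound remaining measured by LC-MS/MS (ESI+, MRM).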

[22] = target: T2, MAP kinase-activated protein kinase 5 (Homo sapiens) (UniProt Q8IW41); experiment: Inhibition of PRAK at 10 uM; outline: as §1
T2 sequence (whole entry): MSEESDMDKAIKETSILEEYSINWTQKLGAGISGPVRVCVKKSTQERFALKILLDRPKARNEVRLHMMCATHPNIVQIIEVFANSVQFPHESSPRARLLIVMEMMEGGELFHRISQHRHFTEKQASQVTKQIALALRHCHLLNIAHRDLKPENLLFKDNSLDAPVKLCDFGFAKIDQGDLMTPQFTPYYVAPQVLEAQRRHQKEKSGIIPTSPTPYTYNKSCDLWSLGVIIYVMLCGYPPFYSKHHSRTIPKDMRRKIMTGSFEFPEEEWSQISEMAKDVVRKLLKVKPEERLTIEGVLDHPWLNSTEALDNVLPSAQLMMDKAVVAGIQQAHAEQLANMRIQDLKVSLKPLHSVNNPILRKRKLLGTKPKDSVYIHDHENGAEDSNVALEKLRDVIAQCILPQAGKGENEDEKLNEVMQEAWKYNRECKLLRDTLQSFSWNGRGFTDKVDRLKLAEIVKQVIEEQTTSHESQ

[23] = target: Glycogen synthase kinase-3 beta (Homo sapiens) (UniProt P49841); experiment: Inhibition of GSK3b at 10 uM; outline: as §1
[24] = system: Rattus norvegicus; experiment: AUC in rat at 1 mg/kg, iv; type: ADME, organism-based, Sprague-Dawley, Plasma; design: dose 1 mg/kg, route intravenous; details: in vivo; outline: as §2
[25] = target: T3, Serine/threonine-protein kinase Chk1 (Homo sapiens) (UniProt O14757); experiment: Inhibition of CHK1 at 10 uM; outline: as §1
T3 sequence (whole entry): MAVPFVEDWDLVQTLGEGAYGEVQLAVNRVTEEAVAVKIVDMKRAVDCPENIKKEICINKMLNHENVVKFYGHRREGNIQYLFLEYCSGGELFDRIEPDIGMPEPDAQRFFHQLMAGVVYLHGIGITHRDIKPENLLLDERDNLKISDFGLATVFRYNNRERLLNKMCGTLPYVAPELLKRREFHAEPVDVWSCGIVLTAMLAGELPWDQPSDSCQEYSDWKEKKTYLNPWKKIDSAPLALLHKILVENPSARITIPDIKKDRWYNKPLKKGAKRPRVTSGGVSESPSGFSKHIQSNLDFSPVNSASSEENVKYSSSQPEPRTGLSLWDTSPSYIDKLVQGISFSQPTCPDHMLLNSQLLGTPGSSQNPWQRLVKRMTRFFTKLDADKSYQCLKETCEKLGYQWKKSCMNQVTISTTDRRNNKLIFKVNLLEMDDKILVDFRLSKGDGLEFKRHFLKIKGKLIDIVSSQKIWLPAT

[26] = Oral bioavailability in rat; type: ADME, organism-based; details: Sprague-Dawley, in vivo
Outline: (§4)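 Male Sprague Dawley rats (6-10 weeks) received IV 1 mg/kg (10% DMSO/90% saline) and PO 10 mg/kg (1% CMC/0.5% Tween 80). Serial tail-vein plasma was taken up to 24 h (IV) or 72 h (PO) and analysed by LC/MS/MS (9 ng/mL to 20 µg/mL). Parameters were calculated non-compartmentally.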

[27] = system: Rattus norvegicus; experiment: AUC in rat at 10 mg/kg, po; type: ADME, organism-based, Sprague-Dawley, Plasma; design: dose 10 mg/kg, route oral; details: in vivo; outline: as §3
[28] = target: RAC-alpha serine/threonine-protein kinase (Homo sapiens) (UniProt P31749); experiment: Inhibition of PKBa at 10 uM; outline: as §1
[29] = Clearance in rat; type: ADME, organism-based; details: Sprague-Dawley, in vivo; outline: as §4
[30] = target: Mitogen-activated protein kinase 14 (Homo sapiens) (UniProt Q16539); experiment: Inhibition of SAPK2a/p38 at 10 uM; outline: as §1
[31] = Volume of distribution in rat; type: ADME, organism-based; details: Sprague-Dawley, in vivo, read-out: Vdss; outline: as §4

Mitogen-activated protein kinase 11 (Homo sapiens), sequence (Q15759 whole entry): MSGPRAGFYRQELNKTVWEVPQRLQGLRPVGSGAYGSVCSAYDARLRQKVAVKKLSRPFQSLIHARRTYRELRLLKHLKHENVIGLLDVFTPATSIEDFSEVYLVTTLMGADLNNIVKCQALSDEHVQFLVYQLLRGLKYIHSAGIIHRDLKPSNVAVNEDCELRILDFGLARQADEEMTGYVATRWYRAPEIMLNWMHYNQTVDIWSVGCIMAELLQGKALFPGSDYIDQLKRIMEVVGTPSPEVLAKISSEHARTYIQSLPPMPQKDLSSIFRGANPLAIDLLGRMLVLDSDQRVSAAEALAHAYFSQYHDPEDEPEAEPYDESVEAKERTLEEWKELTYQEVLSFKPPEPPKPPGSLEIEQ
Ribosomal protein S6 kinase alpha-1 (Homo sapiens), sequence (Q15418 whole entry): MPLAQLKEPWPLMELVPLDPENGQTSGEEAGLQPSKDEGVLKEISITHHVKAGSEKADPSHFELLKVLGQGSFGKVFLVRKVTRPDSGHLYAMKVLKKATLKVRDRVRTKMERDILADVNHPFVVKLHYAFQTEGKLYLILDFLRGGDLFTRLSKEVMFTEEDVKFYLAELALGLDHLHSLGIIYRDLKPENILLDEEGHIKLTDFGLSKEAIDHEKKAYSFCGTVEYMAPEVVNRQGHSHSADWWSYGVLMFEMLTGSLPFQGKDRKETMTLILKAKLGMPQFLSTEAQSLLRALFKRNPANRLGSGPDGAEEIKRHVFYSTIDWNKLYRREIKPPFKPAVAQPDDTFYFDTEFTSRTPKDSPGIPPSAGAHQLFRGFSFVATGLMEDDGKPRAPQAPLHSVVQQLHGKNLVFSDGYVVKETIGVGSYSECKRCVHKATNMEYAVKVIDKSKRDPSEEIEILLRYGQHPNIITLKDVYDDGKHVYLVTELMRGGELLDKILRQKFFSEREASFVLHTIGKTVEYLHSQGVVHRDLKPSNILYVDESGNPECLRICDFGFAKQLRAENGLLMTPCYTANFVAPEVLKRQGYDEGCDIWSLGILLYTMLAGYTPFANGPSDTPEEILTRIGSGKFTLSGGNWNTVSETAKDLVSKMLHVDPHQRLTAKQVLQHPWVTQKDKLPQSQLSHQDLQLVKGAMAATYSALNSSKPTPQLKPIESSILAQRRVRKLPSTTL
Glycogen synthase kinase-3 beta (Homo sapiens), sequence (P49841 whole entry, looked up): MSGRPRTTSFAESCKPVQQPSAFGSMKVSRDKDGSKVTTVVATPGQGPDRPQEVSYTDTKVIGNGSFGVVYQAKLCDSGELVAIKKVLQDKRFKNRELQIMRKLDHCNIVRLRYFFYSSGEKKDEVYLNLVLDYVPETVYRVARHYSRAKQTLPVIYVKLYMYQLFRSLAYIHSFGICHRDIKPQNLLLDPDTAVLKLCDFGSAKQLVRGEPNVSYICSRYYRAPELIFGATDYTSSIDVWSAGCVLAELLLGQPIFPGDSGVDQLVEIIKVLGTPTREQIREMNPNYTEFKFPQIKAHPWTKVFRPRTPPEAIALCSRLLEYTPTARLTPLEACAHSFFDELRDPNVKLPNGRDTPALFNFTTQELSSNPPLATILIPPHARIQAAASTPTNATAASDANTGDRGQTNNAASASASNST
Rho-associated protein kinase 2 (Homo sapiens), sequence (O75116 whole entry, looked up): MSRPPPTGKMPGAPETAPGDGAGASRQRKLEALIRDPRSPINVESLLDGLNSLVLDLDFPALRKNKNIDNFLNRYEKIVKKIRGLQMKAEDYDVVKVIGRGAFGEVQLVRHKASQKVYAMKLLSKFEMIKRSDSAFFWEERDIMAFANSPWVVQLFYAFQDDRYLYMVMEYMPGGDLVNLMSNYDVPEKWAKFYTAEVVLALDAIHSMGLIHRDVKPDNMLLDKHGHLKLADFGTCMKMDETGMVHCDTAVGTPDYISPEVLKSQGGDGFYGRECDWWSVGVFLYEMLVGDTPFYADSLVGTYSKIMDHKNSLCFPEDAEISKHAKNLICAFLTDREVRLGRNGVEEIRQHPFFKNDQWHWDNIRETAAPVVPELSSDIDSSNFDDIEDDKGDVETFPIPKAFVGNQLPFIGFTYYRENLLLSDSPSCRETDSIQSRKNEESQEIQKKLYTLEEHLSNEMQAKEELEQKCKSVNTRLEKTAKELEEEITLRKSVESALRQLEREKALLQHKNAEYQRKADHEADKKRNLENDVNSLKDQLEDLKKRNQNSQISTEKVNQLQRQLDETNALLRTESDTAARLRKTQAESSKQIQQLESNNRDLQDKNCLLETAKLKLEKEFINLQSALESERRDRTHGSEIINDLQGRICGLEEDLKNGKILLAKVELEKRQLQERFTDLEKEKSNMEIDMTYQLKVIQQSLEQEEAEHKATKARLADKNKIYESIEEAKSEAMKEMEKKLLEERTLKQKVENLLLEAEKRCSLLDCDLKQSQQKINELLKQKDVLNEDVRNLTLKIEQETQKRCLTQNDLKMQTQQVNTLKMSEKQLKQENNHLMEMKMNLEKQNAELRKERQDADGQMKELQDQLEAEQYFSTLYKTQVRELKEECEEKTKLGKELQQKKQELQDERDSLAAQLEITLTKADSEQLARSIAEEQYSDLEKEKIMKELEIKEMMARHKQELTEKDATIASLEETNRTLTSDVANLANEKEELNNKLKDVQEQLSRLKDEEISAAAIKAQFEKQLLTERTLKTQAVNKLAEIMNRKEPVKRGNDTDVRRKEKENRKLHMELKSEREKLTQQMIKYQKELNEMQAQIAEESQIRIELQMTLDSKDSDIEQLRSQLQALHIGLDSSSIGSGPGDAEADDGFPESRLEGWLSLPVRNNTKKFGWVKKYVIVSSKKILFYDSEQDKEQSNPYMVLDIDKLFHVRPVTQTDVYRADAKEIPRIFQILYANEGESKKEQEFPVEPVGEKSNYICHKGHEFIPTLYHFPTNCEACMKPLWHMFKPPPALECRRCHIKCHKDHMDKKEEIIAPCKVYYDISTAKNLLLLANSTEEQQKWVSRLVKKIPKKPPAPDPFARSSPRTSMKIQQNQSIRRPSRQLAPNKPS
Mitogen-activated protein kinase 1 (Homo sapiens), sequence (P28482 whole entry): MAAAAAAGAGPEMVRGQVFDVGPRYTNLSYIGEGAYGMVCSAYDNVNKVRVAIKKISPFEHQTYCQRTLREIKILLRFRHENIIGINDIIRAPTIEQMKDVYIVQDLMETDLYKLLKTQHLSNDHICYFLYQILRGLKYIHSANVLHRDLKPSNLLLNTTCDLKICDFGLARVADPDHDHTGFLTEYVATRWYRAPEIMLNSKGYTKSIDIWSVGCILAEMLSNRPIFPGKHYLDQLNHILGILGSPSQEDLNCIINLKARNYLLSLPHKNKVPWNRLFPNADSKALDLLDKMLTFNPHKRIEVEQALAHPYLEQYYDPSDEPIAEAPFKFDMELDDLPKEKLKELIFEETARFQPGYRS
Mitogen-activated protein kinase 8 (Homo sapiens), sequence (P45983 whole entry): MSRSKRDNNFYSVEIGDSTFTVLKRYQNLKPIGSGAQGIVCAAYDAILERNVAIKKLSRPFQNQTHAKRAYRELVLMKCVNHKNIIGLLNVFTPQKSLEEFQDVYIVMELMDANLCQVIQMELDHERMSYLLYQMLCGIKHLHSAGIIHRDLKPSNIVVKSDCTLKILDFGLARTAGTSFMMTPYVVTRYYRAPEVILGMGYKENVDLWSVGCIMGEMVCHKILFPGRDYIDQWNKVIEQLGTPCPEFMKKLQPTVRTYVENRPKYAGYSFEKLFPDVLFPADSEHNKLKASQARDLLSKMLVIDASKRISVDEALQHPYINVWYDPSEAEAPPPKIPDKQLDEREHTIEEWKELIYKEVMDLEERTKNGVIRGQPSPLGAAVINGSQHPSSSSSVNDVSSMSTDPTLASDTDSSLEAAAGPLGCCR
MAP kinase-activated protein kinase 2 (Homo sapiens), sequence (P49137 whole entry, looked up): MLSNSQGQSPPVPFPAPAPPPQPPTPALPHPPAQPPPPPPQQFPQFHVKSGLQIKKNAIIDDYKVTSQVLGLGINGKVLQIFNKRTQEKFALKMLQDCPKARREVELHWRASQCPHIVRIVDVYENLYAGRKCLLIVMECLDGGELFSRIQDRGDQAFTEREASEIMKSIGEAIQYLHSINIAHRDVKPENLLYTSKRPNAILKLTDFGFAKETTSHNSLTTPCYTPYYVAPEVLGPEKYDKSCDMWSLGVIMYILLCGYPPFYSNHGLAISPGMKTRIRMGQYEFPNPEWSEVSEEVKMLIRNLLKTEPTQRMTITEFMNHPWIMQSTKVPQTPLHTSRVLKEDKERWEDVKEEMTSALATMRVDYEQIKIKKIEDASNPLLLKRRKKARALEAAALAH

Compound: Cn1cc(C(=O)NOCC2CC2)c(Nc2ccc(Br)cc2F)cc1=O
- Activity [1]: 165 nM
- Activity [2]: 26 nM

Compound: Cn1cc(C(=O)NOCC2CC2)c(Nc2ccc(Br)cc2F)c(Cl)c1=O
- Activity [1]: 195 nM
- Activity [2]: 27 nM

Compound: Cn1cc(C(=O)NOCC2CC2)c(Nc2ccc(Br)cc2F)c(F)c1=O
- Activity [1]: 22 nM
- Activity [2]: 3.4 nM

Compound: Cn1cc(C(=O)O)c(Nc2ccc(Br)cc2F)c(F)c1=O
- Activity [1]: >5000 nM
- Activity [2]: >10000 nM

Compound: CCONC(=O)c1cn(C)c(=O)c(F)c1Nc1ccc(Br)cc1F
- inhibition [3]: 4%
- inhibition [4]: 15%
- inhibition [5]: 6%
- inhibition [6]: 4%
- inhibition [7]: 19%
- inhibition [8]: 13%
- inhibition [9]: 25%
- half-life [10]: 6 h
- inhibition [11]: -1%
- inhibition [12]: 9%
- inhibition [13]: 6%
- inhibition [14]: 15%
- inhibition [15]: 8%
- inhibition [16]: 7%
- inhibition [17]: 14%
- half-life [18]: 12 h
- inhibition [19]: 12%
- inhibition [20]: 7%
- CLhep predicted [21]: 2 mL/min/kg
- inhibition [22]: 18%
- inhibition [23]: 21%
- AUC [24]: 24100 ng·h/mL
- inhibition [25]: 13%
- bioavailability [26]: 58%
- AUC [27]: 138000 ng·h/mL
- inhibition [28]: 6%
- clearance [29]: 0.7 mL/min/kg
- inhibition [30]: 10%
- Vd [31]: 0.4 L/kg

Compound: Cn1cc(C(=O)NOCCO)c(Nc2ccc(Br)cc2F)c(F)c1=O
- Activity [1]: 115 nM
- Activity [2]: 22 nM

Compound: Cn1cc(C(=O)NCC2CC2)c(Nc2ccc(Br)cc2F)c(F)c1=O
- Activity [1]: >5000 nM
- Activity [2]: 1206 nM

Compound: CNC(=O)c1cn(C)c(=O)c(F)c1Nc1ccc(Br)cc1F
- Activity [1]: 405 nM
- Activity [2]: 68 nM
